One test addresses T1, B2 bradykinin receptor (Homo sapiens, UniProt P30411).
T1 sequence (P30411 whole entry): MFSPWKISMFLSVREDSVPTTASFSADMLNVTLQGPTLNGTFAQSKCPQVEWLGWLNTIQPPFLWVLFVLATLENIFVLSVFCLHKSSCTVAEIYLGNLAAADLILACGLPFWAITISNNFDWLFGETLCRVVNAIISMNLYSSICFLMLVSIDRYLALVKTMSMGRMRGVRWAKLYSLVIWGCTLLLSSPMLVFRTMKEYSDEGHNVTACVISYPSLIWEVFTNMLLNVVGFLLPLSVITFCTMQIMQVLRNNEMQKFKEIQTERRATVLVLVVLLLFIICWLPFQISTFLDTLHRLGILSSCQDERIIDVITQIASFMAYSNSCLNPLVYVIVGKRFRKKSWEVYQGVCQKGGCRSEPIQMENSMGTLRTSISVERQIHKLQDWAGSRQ
Put plainly: Affinity to human Bradykinin receptor B2 in CHO cell membranes determined by displacement of [3H]-NPC 17731. Summed up: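 Membranes from CHO/K cells transfected with human B2 receptor, grown in Ham's F12 with 10% FBS and 500 ug/mL G418. Buffer: 25 mM TES, 1 mM 1,10-phenanthroline, pH 6.8, with bacitracin and 0.1% BSA. Competition versus [3H]NPC-17731, 15 pM final. 1 uM bradykinin defines nonspecific binding. 90 min at 25 °C, then filtration on PEI-soaked GF/B and scintillation counting. n=3.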
In general terms: Displacement assays read how much labelled ligand stays bound in the presence of the test substance.

The species named for a further test is Rattus norvegicus. Put plainly: Pharmacological profile in bradykinin induced assay in rats ([…] in rats). It counts as functional. Summed up: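 Anesthetized Sprague–Dawley rats, carotid mean arterial pressure, jugular iv dosing, tracheotomy. After 30 min stabilization, three bradykinin injections (12 ug/kg iv, 5 min apart) set baseline hypotension. Test agent is given iv 10–15 min later, followed 5 min after by bradykinin challenge. Successive increasing doses give a cumulative dose–response; ED50 reported, n=4.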

The species named for the next test is Oryctolagus cuniculus. Put plainly: Pharmacological profile in bradykinin induced assay in rabbits ([…]). The test is classed as functional. Summed up: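 Male New Zealand white rabbits, 1.5–2.0 kg, acepromazine premedicated, pentobarbital anesthetized. Carotid catheter records mean arterial pressure continuously. Three bolus bradykinin doses (1 ug/kg iv) set baseline. Antagonist in saline is then given iv at rising doses (0.03–1000 ug/kg), each followed after 5 min by a bradykinin bolus. Percent inhibition of hypotension per animal; ED50 by probit; n=4.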

For orientation: Ki means a measure of affinity in units of concentration, obtained from inhibition or displacement. At B2 bradykinin receptor, `CC(=O)CN1CN(c2ccc(C)cc2)C2(CCN(C)CC2)C1=O` showed a Ki of 6.3 nM. As to `CC(=O)CN1CN(CCc2ccccc2)C2(CCN(C)CC2)C1=O`, the inhibition constant Ki on B2 bradykinin receptor turned out to be 0.15 nM. `CCCN1CN(CC(C)=O)C(=O)C12CCN(C)CC2` came in with an inhibition constant Ki at B2 bradykinin receptor of 27 nM. As to `CC(=O)CN1CN(CC2CCCCC2)C2(CCN(C)CC2)C1=O`, the Ki on B2 bradykinin receptor was 6.8 nM. The term ED50 denotes the midpoint of the dose-response relation. A higher ED50 goes with a need for a large dose. With `CC(=O)CN1CN(c2ccccc2)C2(CCN(C)CC2)C1=O`, the affinity on B2 bradykinin receptor, expressed as Ki, was 7.7 nM. Besides, the median effective dose (ED50) in the test filed under Rattus norvegicus came out at 400 µg/kg; in the test listed under Oryctolagus cuniculus it was 22.1 µg/kg. For `CC(=O)CN1CN(C2CCCCC2)C2(CCN(C)CC2)C1=O`, at B2 bradykinin receptor, affinity was put at a Ki of 0.57 nM. For the same compound, the ED50 in the test listed under Rattus norvegicus was 600 µg/kg; in the test filed under Oryctolagus cuniculus, 8.6 µg/kg.

The values are drawn from ChEMBL document CHEMBL1129265, “Synthesis and characterization of pseudopeptide bradykinin B2 receptor antagonists containing the 1,3,8-triazaspiro[4.5]decan-4-one ring system” (J Med Chem, 1996).
